Data: ChEMBL document CHEMBL3621107, “Ring fusion strategy for synthesis and lead optimization of sulfur-substituted anthra[1,2-c][1,2,5]thiadiazole-6,11-dione derivatives as promising scaffold of antitumor agents” (Eur J Med Chem, 2015)

Tests used:
K562 = assay: Cytotoxicity against human K562 cells assessed as cell growth at 10 uM after 48 hrs by SRB assay relative to control; type: functional; conditions: K562, 48 h, read-out: Activity
Procedure, shortened: (§1)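 First-stage NCI-60 screen by the NCI Developmental Therapeutics Program. Each compound was tested once at a single concentration of 10 μM against the 60-cell-line panel. Growth percentage was reported for each cell line.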

HOP-62 = assay: Cytotoxicity against human HOP62 cells assessed as cell growth at 10 uM after 48 hrs by SRB assay relative to control; type: functional; conditions: HOP-62, 48 h, read-out: Activity; procedure, shortened: as §1
SR = assay: Cytotoxicity against human SR cells assessed as cell growth at 10 uM after 48 hrs by SRB assay relative to control; type: functional; conditions: read-out: Activity
Procedure, shortened: (§2)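 NCI-60 one-dose screen run by NCI DTP: each cell line exposed to a single 10 µM dose, and percentage growth recorded against untreated growth.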

MCF7 = assay: Cytotoxicity against human MCF7 cells assessed as cell growth at 10 uM after 48 hrs by SRB assay relative to control; type: functional; conditions: MCF7, 48 h, read-out: Activity; procedure, shortened: as §1
OVCAR-4 = assay: Cytotoxicity against human OVCAR4 cells assessed as cell growth at 10 uM after 48 hrs by SRB assay relative to control; type: functional; conditions: OVCAR-4, 48 h, read-out: Activity
Procedure, shortened: (§3)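 First-stage NCI DTP one-dose screen against the 60 human tumour cell line panel. Compounds were tested at a single 10 μM level, and results are given as growth percentage.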

COLO 205 = assay: Cytotoxicity against human COLO205 cells assessed as cell growth at 10 uM after 48 hrs by SRB assay relative to control; type: functional; conditions: COLO 205, 48 h, read-out: Activity; procedure, shortened: as §1
SF-268 = assay: Cytotoxicity against human SF268 cells assessed as cell growth at 10 uM after 48 hrs by SRB assay relative to control; type: functional; conditions: SF-268, 48 h, read-out: Activity; procedure, shortened: as §3
RPMI-8226 = assay: Cytotoxicity against human RPMI8226 cells assessed as cell growth at 10 uM after 48 hrs by SRB assay relative to control; type: functional; conditions: RPMI-8226, 48 h, read-out: Activity; procedure, shortened: as §3
HCT-116 = assay: Cytotoxicity against human HCT116 cells assessed as cell growth at 10 uM after 48 hrs by SRB assay relative to control; type: functional; conditions: HCT-116, 48 h, read-out: Activity; procedure, shortened: as §1
SF-539 = assay: Cytotoxicity against human SF539 cells assessed as cell growth at 10 uM after 48 hrs by SRB assay relative to control; type: functional; conditions: SF-539, 48 h, read-out: Activity; procedure, shortened: as §3
CCRF-CEM = assay: Cytotoxicity against human CCRF-CEM cells assessed as cell growth at 10 uM after 48 hrs by SRB assay relative to control; type: functional; conditions: read-out: Activity; procedure, shortened: as §1
NCI-H322M = assay: Cytotoxicity against human NCI-H322M cells assessed as cell growth at 10 uM after 48 hrs by SRB assay relative to control; type: functional; conditions: read-out: Activity; procedure, shortened: as §3
UACC-257 = assay: Cytotoxicity against human UACC257 cells assessed as cell growth at 10 uM after 48 hrs by SRB assay relative to control; type: functional; conditions: UACC-257, 48 h, read-out: Activity; procedure, shortened: as §2
HL-60(TB) = assay: Cytotoxicity against human HL-60(TB) cells assessed as cell growth at 10 uM after 48 hrs by SRB assay relative to control; type: functional; conditions: HL-60, 48 h, read-out: Activity
Procedure, shortened: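 NCI Developmental Therapeutics Program 60-cell-line screen, first stage: a single dose of 10 μM against the panel, reported as percentage growth.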

SNB-75 = assay: Cytotoxicity against human SNB75 cells assessed as cell growth at 10 uM after 48 hrs by SRB assay relative to control; type: functional; conditions: SNB-75, 48 h, read-out: Activity; procedure, shortened: as §2
SN12C = assay: Cytotoxicity against human SN12C cells assessed as cell growth at 10 uM after 48 hrs by SRB assay relative to control; type: functional; conditions: read-out: Activity; procedure, shortened: as §3
MOLT-4 = assay: Cytotoxicity against human MOLT4 cells assessed as cell growth at 10 uM after 48 hrs by SRB assay relative to control; type: functional; conditions: MOLT-4, 48 h, read-out: Activity; procedure, shortened: as §3
OVCAR-3 = assay: Cytotoxicity against human OVCAR3 cells assessed as cell growth at 10 uM after 48 hrs by SRB assay relative to control; type: functional; conditions: OVCAR-3, 48 h, read-out: Activity; procedure, shortened: as §3
SNB-19 = assay: Cytotoxicity against human SNB19 cells assessed as cell growth at 10 uM after 48 hrs by SRB assay relative to control; type: functional; conditions: SNB-19, 48 h, read-out: Activity; procedure, shortened: as §2
A549 = assay: Cytotoxicity against human A549 cells assessed as cell growth at 10 uM after 48 hrs by SRB assay relative to control; type: functional; conditions: A549, 48 h, read-out: Activity; procedure, shortened: as §1
UO-31 = assay: Cytotoxicity against human UO31 cells assessed as cell growth at 10 uM after 48 hrs by SRB assay relative to control; type: functional; conditions: UO-31, 48 h, read-out: Activity; procedure, shortened: as §2
NCI-H522 = assay: Cytotoxicity against human NCI-H522 cells assessed as cell growth at 10 uM after 48 hrs by SRB assay relative to control; type: functional; conditions: NCI-H522, 48 h, read-out: Activity; procedure, shortened: as §3
CAKI-1 = assay: Cytotoxicity against human Caki1 cells assessed as cell growth at 10 uM after 48 hrs by SRB assay relative to control; type: functional; conditions: CAKI-1, 48 h, read-out: Activity; procedure, shortened: as §1
MDA-MB-468 = assay: Cytotoxicity against human MDA-MB-468 cells assessed as cell growth at 10 uM after 48 hrs by SRB assay relative to control; type: functional; conditions: MDA-MB-468, 48 h, read-out: Activity; procedure, shortened: as §3
SF-295 = assay: Cytotoxicity against human SF295 cells assessed as cell growth at 10 uM after 48 hrs by SRB assay relative to control; type: functional; conditions: SF-295, 48 h, read-out: Activity; procedure, shortened: as §3
PC-3 = assay: Cytotoxicity against human PC3 cells after 48 hrs by SRB assay; type: functional, cell-based; conditions: PC-3, 48 h
Procedure, shortened: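 Second-stage NCI-60 panel run by the NCI Developmental Therapeutics Program, covering nine tumour subpanels. Five concentrations were tested: 0.01, 0.1, 1, 10 and 100 μM. Percentage growth at each level was plotted against log10 drug concentration. GI50, TGI and LC50 were read from these dose-response curves. Subpanel MID values were divided into the full-panel MID to give selectivity ratios.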

OVCAR-8 = assay: Cytotoxicity against human OVCAR8 cells assessed as cell growth at 10 uM after 48 hrs by SRB assay relative to control; type: functional; conditions: OVCAR-8, 48 h, read-out: Activity; procedure, shortened: as §3
NCI/ADR-RES = assay: Cytotoxicity against human NCI/ADR-RES cells assessed as cell growth at 10 uM after 48 hrs by SRB assay relative to control; type: functional; conditions: read-out: Activity; procedure, shortened: as §3
MDA-MB-435 = assay: Cytotoxicity against human MDA-MB-435 cells assessed as cell growth at 10 uM after 48 hrs by SRB assay relative to control; type: functional; conditions: MDA-MB-435, 48 h, read-out: Activity; procedure, shortened: as §3

SMILES	growth at 10 µM (K562) [%]	growth at 10 µM (HOP-62) [%]	growth at 10 µM (SR) [%]	growth at 10 µM (MCF7) [%]	growth at 10 µM (OVCAR-4) [%]	growth at 10 µM (COLO 205) [%]	growth at 10 µM (SF-268) [%]	growth at 10 µM (RPMI-8226) [%]	growth at 10 µM (HCT-116) [%]	growth at 10 µM (SF-539) [%]	growth at 10 µM (NCI-H322M) [%]	growth at 10 µM (UACC-257) [%]	growth at 10 µM (HL-60(TB)) [%]	growth at 10 µM (SNB-75) [%]	growth at 10 µM (SN12C) [%]	growth at 10 µM (MOLT-4) [%]	growth at 10 µM (OVCAR-3) [%]	growth at 10 µM (SNB-19) [%]	growth at 10 µM (A549) [%]	growth at 10 µM (UO-31) [%]	further results
O=C1c2ccccc2C(=O)c2c1cc(Cl)c1nsnc21	2.44	75.8	-23.9	65.4	-75	99.1	37	27.8	48.1	109	108	76.1	1.87	85.2	71.9	-34.1	49.9	106	103	80.2	growth at 10 µM (CCRF-CEM): -41.8%; growth at 10 µM (NCI-H522): 89.5%; growth at 10 µM (CAKI-1): 96.5%; growth at 10 µM (MDA-MB-468): -88.3%; growth at 10 µM (SF-295): 109%; IC50 (PC-3): 13.5 µM; growth at 10 µM (OVCAR-8): -4.57%
O=C1c2ccccc2C(=O)c2c1ccc1nsnc21	49.6	-100	4.96	-50.7	-94.4	112	16.3	-28	-50	-47.1	126	-83.1	-21.8	79	-73.3	-40.1	-15.5	79	104	-79.3	growth at 10 µM (NCI/ADR-RES): -2.53%; growth at 10 µM (CCRF-CEM): -30.8%; growth at 10 µM (MDA-MB-435): -87.9%; growth at 10 µM (CAKI-1): 1.97%; growth at 10 µM (MDA-MB-468): -73.2%; growth at 10 µM (SF-295): 126%; IC50 (PC-3): 2.5 µM; growth at 10 µM (OVCAR-8): -10.1%
O=C1c2ccccc2C(=O)c2c1cc(SCc1ccc(Cl)cc1)c1nsnc21	67.5	89.2	63.7	83	84.2	99.9	107	86.8	115	98	94.1	78.7	57.4	63.4	93.6	22.7	113	104	101	68.5	growth at 10 µM (NCI/ADR-RES): 95.7%; growth at 10 µM (NCI-H522): 82.6%; growth at 10 µM (MDA-MB-468): 83.4%; IC50 (PC-3): > 15 µM; growth at 10 µM (OVCAR-8): 94.2%
